# Bioassay records from PubChem BioAssay.
# An excerpt weighted towards active compounds, which were near 4.1% of everything screened.
# STAT1 activator = STAT1 signaling activators, primary screen, cell-based, HTS, luciferase reporter; AID 932, 2007; activation (% of control), % at 5.5 µM; NIH 3T3 STAT1-luciferase reporter, IFN-gamma, luminescence; 100% = IFN-gamma alone, no compound; 2.6% of 200,000 active;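 active means activation above the screen-wide mean activation plus 3 SD, cut at about 130% in these data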;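 further: raw ratio to IFN-gamma control signal so 100% means no change and 0% no light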
# APP 5'UTR act = activators of APP 5'UTR luciferase reporter, primary screen, SH-SY5Y cells; SH-SY5Y APP 5'UTR luciferase reporter, luminescence; zero percent = DMSO vehicle wells; activation, % at 2 µM; 1% of 190,000 active;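 active means activation above a set limit, based on mean plus 3 SD of controls, cut at about 140% in these data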
# FLuc act counter = FLuc activators, initial screening, artefact control for FLuc-dependent activation tests, biochemical, ATPlite luminescence; activation factor at 10 µM; 200,000 tested, under 10 active; Luciferin 4-monooxygenase (Photinus pyralis), P08659; ATPlite luciferase biochemical, 10 min; 0 = ATP-free wells, 1 = DMSO control; AID 1027, 2008;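 active means luciferase activation factor, scaled between plate controls, of at least 2 with compound at 10 µM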
# Target sequence (P08659 whole entry, looked up): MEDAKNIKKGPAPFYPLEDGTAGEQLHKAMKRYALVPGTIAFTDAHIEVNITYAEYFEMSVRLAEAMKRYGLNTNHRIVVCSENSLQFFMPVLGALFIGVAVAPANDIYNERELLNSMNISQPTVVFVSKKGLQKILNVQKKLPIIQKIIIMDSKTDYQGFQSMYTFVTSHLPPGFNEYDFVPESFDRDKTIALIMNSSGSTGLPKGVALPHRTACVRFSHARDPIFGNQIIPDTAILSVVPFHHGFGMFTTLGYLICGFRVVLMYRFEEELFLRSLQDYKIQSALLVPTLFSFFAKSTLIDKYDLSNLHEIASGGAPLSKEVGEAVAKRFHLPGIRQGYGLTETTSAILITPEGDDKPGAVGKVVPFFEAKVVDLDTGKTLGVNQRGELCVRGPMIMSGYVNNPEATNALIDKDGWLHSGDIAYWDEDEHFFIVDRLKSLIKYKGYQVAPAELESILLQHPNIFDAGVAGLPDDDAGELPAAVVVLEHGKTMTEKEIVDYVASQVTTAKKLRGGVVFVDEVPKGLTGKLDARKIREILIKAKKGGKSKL
#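 Material: Luciferase/luciferin reagent mix | Doses: Test compounds dosed from 2 mM stocks in 100% DMSO | Timing: 10 min incubation after luciferase reagent addition, room temperature | Measured by: Luminescence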
# NF-kB neuron act = activators of NF-kB expression in neurons, primary screen, cell-based, HTS | 1.6% of 190,000 active | human neuronal cells, NF-kB reporter expression; active compounds read high | fold change at 12.5 µM; in the data active means fold change above about 3.3
# FLuc inh counter = firefly luciferase enzyme inhibitors, primary screen, artefact control for luciferase-based inhibitor screens, biochemical, luminescence, ATPLite | inhibition, % at 10 µM | 10 min | 1.5% of 200,000 active;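 active means inhibition above about 50% when tested at 10 µM, limit read from the data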
# * marks the source's active call; other numbers are inactive results; . = no result shown.
SMILES,STAT1 activator,APP 5'UTR act,FLuc act counter,NF-kB neuron act,FLuc inh counter
CCOc1ccc(C2C=C(c3ccc(F)cc3)Nc3ncnn32)cc1 (stereo not drawn),95,1,1.1,0.86,-11
COc1ccc(N=CC2=C(O)CCCC2=O)cc1,136*,-2,0.9,1.7,7
Cc1ccc(NC(=S)N/C(=N/S(=O)(=O)c2ccccc2)c2ccccc2)cc1,143*,55,1,2.4,-4
O=C(CSc1ccc2ccccc2n1)c1ccc2c(c1)OCO2,134*,44,1.1,1.2,-5
c1cncc(-c2nc(N3CCOCC3)c3c4c(sc3n2)CCC4)c1,109,-16,1.1,0.77,-5
CN(C)c1ccc(C=Nc2ccccc2)cc1,98,-13,1,1.2,-1
CCOC(=O)c1c(NC(=O)C(F)(OC)C(F)(F)F)sc2c1CCN(C)C2 (stereo not drawn),96,-4,1.1,1.2,-6
C/C(=N/NC(=O)c1ccoc1C)c1ccc(NC(=O)C2CCCC2)cc1,136*,161*,1.1,1.2,-7
COc1ccccc1C(c1nnnn1Cc1ccco1)N1CCN(c2cccc(C)c2C)CC1 (stereo not drawn),99,-33,1.1,0.59,-7
CN(C)S(=O)(=O)c1ccc(NC(=O)c2cc3ccccc3o2)cc1,122,33,1,1.3,-2
COc1ccc(CCNC(=O)c2cc(-c3ccco3)on2)cc1OC,108,5,1,4.5*,-3
Cc1ccc(-n2cccn2)c(CN2CCCC(C(=O)c3sccc3C)C2)c1 (stereo not drawn),86,13,1.1,0.88,-8
Cc1ccc(C(=O)CSc2cnc3ccccc3n2)cc1C,118,154*,1,1,-2
O=C(N/N=C/c1cccnc1)c1cc2ccccc2o1,106,-3,0.9,1.1,8
Cc1ccc2[nH]cc(C(=O)NCc3cccs3)c(=O)c2c1,91,-8,1,0.74,1
Cc1ccc2nc(-c3ccccc3)nc(SC(C)C(=O)NCc3cccs3)c2c1 (stereo not drawn),96,-4,1,5*,-4
Cc1ccc(S(=O)(=O)N2CCN(C(=O)CSc3ncc(C(F)(F)F)cc3Cl)CC2)cc1,93,2,0.4,0.95,58*
Cn1c(CNc2ccc(Cl)cc2)nc2ccccc21,143*,175*,0.6,3.9*,44
COc1ccc(-n2c(=O)c3c(C)c(C)sc3n(Cc3cccc(F)c3)c2=O)c(OC)c1,103,49,1,0.81,-2
COc1ccc2c(c1)CCc1c(C(=O)NCC(C)C)noc1-2,122,178*,0.5,6.3*,49
COC(c1ccccc1)c1nnc(CCC(=O)N(C)C(C2CC2)C2CC2)o1 (stereo not drawn),131*,44,1,2.6,-5
CCn1c(C)csc1=NC(=O)c1ccccc1,101,20,0.9,1.3,13
Cc1cc(NC(=O)c2ccc3c(c2)OCCO3)ccc1NC(=O)c1ccco1,105,14,0.2,1.5,82*
Fc1ccccc1-c1nc(-c2ccccc2)no1,130*,157*,0.4,6.5*,60*
O=C(Nc1ccc(-c2nc3ccccc3[nH]2)cc1)C1CCCO1 (stereo not drawn),87,180*,0.1,4.6*,90*
SMILES,STAT1 activator,APP 5'UTR act,FLuc act counter,NF-kB neuron act,FLuc inh counter
Cc1cc(C(=O)CN2CCCC(C)C2)c(C)n1-c1ccc(F)cc1 (stereo not drawn),143*,18,1,0.91,-2
CC(C)CNS(=O)(=O)c1ccc(CCC(=O)N2CCN(Cc3ccccc3)CC2)cc1,98,0,1,1.3,-1
O=C(NNC(=S)Nc1ccc(Cl)cc1)c1cccs1,131*,53,0.9,1.8,8
COc1ccc(OCC(=O)N/N=C(\C)c2cc3ccccc3o2)cc1,105,-3,0.2,1.7,81*
CCOC(=O)/C(C#N)=C/Nc1ccccc1OC,145*,32,0.6,2.5,44
Cn1c(CCc2ccc(N)cc2)nc2ccccc21,128,131,0.5,2.6,55*
Cc1cc(C(=O)Nc2nnc(C3CCCCC3)s2)no1,100,4,0.9,1.3,9
COc1ccc(C(=O)Nc2cc3c(cc2Cl)OCCCO3)cc1,137*,134,0.6,4.3*,39
COc1ccc(OC)c(-c2csc(NC(=O)c3ccc(OCC4CCCO4)cc3)n2)c1 (stereo not drawn),102,44,0.6,0.61,39
Cc1ccc(C(=O)N2Cc3ccccc3CC2C(=O)O)cc1 (stereo not drawn),109,-2,1,1.1,-4
Cc1ccc(-n2ncc3c(N4CCN(c5ccccc5)CC4)ncnc32)c(C)c1,94,38,1,0.35,-4
Cc1cccn2cc(CNc3ccccc3)nc12,123,17,1,2.3,4
Oc1c(C(c2ccccn2)N2CCCCC2)cc(Cl)c2cccnc12 (stereo not drawn),107,14,1.1,4.9*,-14
COc1ccc2nc(SCC(=O)N3CCCCC3)c(C#N)cc2c1,131*,15,1,1.5,0
Nc1nc(-c2ccccc2)cn1N,112,25,1,1.3,-4
Cc1cccc(NC(=O)c2ccc(COc3ccc4ccccc4c3)o2)n1,145*,21,1.1,2.3,-5
COc1ccc(OCC(=O)N/N=C(\C)c2ccc(OC)cc2)cc1,98,8,0.9,0.95,12
Cc1ccsc1C(=O)NNC(=O)C1CCCCC1C(=O)O (stereo not drawn),129*,97,1,1.4,-3
O=C(CNC(=O)c1cccc(F)c1)N/N=C/c1cc(Br)ccc1OC(=O)/C=C/c1ccco1,97,-53,1.1,1.1,-6
Cc1ccsc1/C=C1/SC(=O)N(CC(=O)N2CCOCC2)C1=O,104,-3,1,1.4,1
CCN(CC)c1nc(N)nc(NS(=O)(=O)c2ccc(Cl)cc2)n1,103,2,1.1,1.1,-5
CC(/C=N/NC(=O)c1nn(C)c(C)c1Br)=C\c1ccccc1,132*,29,0.2,2.1,80*
O=C1CN(C(=O)COC(=O)c2cccnc2Cl)c2ccccc2N1,101,-6,1,1.1,-2
COC(=O)c1sc(NC(=S)NC(=O)c2ccccc2Cl)nc1C,121,30,0.3,1.3,67*
COc1ccc(-c2nnc(SCC(=O)Nc3cccc(Cl)c3)o2)cc1,106,214*,1.1,1.2,-9
SMILES,STAT1 activator,APP 5'UTR act,FLuc act counter,NF-kB neuron act,FLuc inh counter
O=C(CCCc1ccccc1)NCCC1=CCCCC1,136*,-16,1,1.3,-3
CCc1cc2c(=O)c(-c3ccc4c(c3)OCCO4)coc2cc1OC(=O)c1ccco1,107,141*,0.7,2.9,30
Cc1cc(-c2ccc(Cl)cc2)n2nc(N)nc2n1,94,8,0.9,1.2,6
CCOc1cc(-c2nc(-c3ccccc3OC)no2)cc(OCC)c1OCC,97,30,1.1,0.82,-8
Cc1cccc(-n2ncc3c(N4CCOCC4)ncnc32)c1,91,67,0.1,1.6,94*
Cc1ccc(NC(=O)/C=C/c2ccc(Cl)cc2)nc1,137*,55,0.9,1.7,6
N/C(=N\NC(=O)c1ccc(F)cc1)c1cc2ccccc2oc1=O,99,9,1,1.1,4
